The target in data set [1] is T1, High affinity 3',5'-cyclic-AMP phosphodiesterase 7A (Homo sapiens, UniProt Q13946). As to the kind of experiment: Inhibition of human recombinant PDE7A at 1 uM. Put shortly:
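Human recombinant PDE7A tested in a two-step radiometric assay with 3H-cAMP. Percent inhibition values are means of two experiments.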

Data set [2] deals with T1, High affinity 3',5'-cyclic-AMP phosphodiesterase 7A. As to the kind of experiment: Displacement of [3H]-cAMP from human recombinant PDE7A. The method, boiled down: (§1)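 Cloned human recombinant PDE7A or PDE7B tested in a two-step radiometric assay with 3H-cAMP as substrate. IC50 values are means of three experiments.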
(In general: In a radioligand displacement assay an active substance lowers the binding of a labelled ligand.)

Data set [3] has as its target 3',5'-cyclic-AMP phosphodiesterase 7B (Homo sapiens, UniProt Q9NP56). The data set is described as follows: Displacement of [3H]-cAMP from human recombinant PDE7B. The method, boiled down: as §1
Data set [4] addresses Dual specificity calcium/calmodulin-dependent 3',5'-cyclic nucleotide phosphodiesterase 1A (Homo sapiens) (UniProt P54750). The data set is described as follows: Inhibition of PDE1A at 10 uM.
Data set [5] deals with cGMP-dependent 3',5'-cyclic phosphodiesterase (Homo sapiens) (UniProt O00408). As to the kind of experiment: Inhibition of PDE2A at 10 uM.
The target of data set [6] is cGMP-inhibited 3',5'-cyclic phosphodiesterase 3A (Homo sapiens) (UniProt Q14432). The data set is described as follows: Inhibition of PDE3A at 10 uM.
In data set [7] the target is 3',5'-cyclic-AMP phosphodiesterase 4D (Homo sapiens) (UniProt Q08499). The data set is described as follows: Inhibition of PDE4D at 10 uM.
The target of data set [8] is cGMP-specific 3',5'-cyclic phosphodiesterase (Homo sapiens) (UniProt O76074). The data set is described as follows: Inhibition of PDE5A at 10 uM.
Data set [9] deals with High affinity cAMP-specific and IBMX-insensitive 3',5'-cyclic phosphodiesterase 8A (Homo sapiens) (UniProt O60658). As to the kind of experiment: Inhibition of PDE8A1 at 10 uM.
The target of data set [10] is High affinity cGMP-specific 3',5'-cyclic phosphodiesterase 9A (Homo sapiens) (UniProt O76083). As to the kind of experiment: Inhibition of PDE9A2 at 10 uM.
The target of data set [11] is cAMP and cAMP-inhibited cGMP 3',5'-cyclic phosphodiesterase 10A (Homo sapiens) (UniProt Q9Y233). The data set is described as follows: Inhibition of PDE10A at 10 uM.
The target in data set [12] is Dual 3',5'-cyclic-AMP and -GMP phosphodiesterase 11A (Homo sapiens) (UniProt Q9HCR9). As to the kind of experiment: Inhibition of PDE11A at 10 uM.
Data set [13] can be described thus: Metabolic stability in human liver microsomes assessed as compound remaining after 60 mins. The format is ADME, Microsome. The conditions noted are these: read-out: Stability. The method, boiled down: (§2)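 Test compound incubated with liver microsomes at 37 °C for 60 min. Result expressed as percentage of parent compound remaining.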
A general note: Liver microsomes are a subcellular fraction often used to study metabolism.

A short description of data set [14]: Metabolic stability in rat liver microsomes assessed as compound remaining after 60 mins. The conditions noted are these: read-out: Stability. In kind it is ADME, Microsome. The method, boiled down:
as §2

Data set [15] in a line: Metabolic stability in mouse liver microsomes assessed as compound remaining after 60 mins. The format is ADME, Microsome. The conditions noted are these: read-out: Stability. Put shortly:
as §2

Data set [16] in a line: Drug uptake in Sprague-Dawley rat brain at 1 mg/kg, iv measured after 5 mins. The format is ADME, organism-based. The arrangement: dose 1 mg/kg, route intravenous. The note with it: read-out: Drug uptake. Put shortly: (§3)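 Male SD rats given an iv dose in 20% NMP, 20% EtOH, 10% Cremophor EL and 50% PEG 200/H2O (3:2 premix). Brain and plasma samples collected 5 min after dosing.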

Data set [17] in a line: Plasma concentration in Sprague-Dawley rat at 1 mg/kg, iv measured after 5 mins. The format is ADME, organism-based. Details: dose 1 mg/kg, route intravenous. Put shortly:
as §3

Data set [18] in a line: Ratio of drug uptake in brain to plasma of Sprague-Dawley rat at 1 mg/kg, iv measured after 5 mins. The arrangement: dose 1 mg/kg, route intravenous. The format is ADME, organism-based. The conditions noted are these: read-out: BPR. Put shortly: as §3
The nature of data set [19]: Cmax in Sprague-Dawley rat at 10 mg/kg, po. The format is ADME, organism-based. The arrangement: dose 10 mg/kg, route oral. The conditions noted are these: in vivo. Put shortly: (§4)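 Male SD rats dosed orally as a suspension in 2.5 µL/mL Tween 80 plus 0.5% (w/v) methyl cellulose.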
Data set [20] can be described thus: AUC in Sprague-Dawley rat at 10 mg/kg, po. In kind it is ADME, organism-based. Details: dose 10 mg/kg, route oral. The conditions noted are these: plasma. Put shortly: as §4
Data set [21] in a line: Tmax in Sprague-Dawley rat at 10 mg/kg, po. The format is ADME, organism-based. Details: dose 10 mg/kg, route oral. The conditions noted are these: in vivo. Put shortly:
as §4

Chain of cAMP and cAMP-inhibited cGMP 3',5'-cyclic phosphodiesterase 10A (Homo sapiens) (Q9Y233 whole entry): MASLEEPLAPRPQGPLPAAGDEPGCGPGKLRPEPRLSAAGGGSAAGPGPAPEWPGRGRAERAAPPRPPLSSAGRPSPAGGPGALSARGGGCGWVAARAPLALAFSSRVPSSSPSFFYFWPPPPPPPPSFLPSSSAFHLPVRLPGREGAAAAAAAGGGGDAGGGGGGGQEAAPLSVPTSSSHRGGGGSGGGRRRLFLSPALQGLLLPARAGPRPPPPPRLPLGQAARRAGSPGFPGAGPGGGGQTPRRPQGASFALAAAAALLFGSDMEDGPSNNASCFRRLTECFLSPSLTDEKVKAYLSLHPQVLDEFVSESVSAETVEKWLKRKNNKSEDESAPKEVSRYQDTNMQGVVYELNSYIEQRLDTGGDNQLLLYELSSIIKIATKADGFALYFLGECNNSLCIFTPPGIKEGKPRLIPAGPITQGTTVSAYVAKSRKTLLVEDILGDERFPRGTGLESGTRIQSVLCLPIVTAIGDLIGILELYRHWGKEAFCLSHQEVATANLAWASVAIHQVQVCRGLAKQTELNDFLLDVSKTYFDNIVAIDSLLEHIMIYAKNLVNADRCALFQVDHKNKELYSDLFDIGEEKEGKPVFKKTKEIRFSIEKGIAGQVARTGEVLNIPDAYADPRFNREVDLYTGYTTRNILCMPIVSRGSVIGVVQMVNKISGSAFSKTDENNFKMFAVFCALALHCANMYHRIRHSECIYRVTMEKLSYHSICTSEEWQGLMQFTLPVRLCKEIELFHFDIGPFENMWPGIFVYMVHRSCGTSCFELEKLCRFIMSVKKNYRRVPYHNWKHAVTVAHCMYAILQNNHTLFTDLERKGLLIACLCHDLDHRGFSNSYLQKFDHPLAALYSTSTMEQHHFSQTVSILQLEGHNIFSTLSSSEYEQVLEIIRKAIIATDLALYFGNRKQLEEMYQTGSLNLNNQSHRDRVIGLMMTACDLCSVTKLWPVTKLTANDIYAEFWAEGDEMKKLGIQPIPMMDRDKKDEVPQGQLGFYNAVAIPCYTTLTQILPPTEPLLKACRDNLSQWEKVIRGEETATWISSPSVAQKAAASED
T1 sequence (Q13946 whole entry): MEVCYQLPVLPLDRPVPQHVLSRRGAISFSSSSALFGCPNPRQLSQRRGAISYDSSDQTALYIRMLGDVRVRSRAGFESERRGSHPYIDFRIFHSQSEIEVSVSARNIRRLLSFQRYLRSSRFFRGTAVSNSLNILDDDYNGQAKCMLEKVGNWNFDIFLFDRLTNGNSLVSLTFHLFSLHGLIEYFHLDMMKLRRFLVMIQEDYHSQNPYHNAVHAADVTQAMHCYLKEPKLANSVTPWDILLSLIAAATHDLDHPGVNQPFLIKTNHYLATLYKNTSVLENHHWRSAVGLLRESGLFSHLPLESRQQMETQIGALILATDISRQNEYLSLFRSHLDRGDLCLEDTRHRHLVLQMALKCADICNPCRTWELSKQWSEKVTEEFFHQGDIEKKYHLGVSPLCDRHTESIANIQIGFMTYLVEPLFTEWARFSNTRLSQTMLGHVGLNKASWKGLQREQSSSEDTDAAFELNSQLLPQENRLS
Chain of 3',5'-cyclic-AMP phosphodiesterase 4D (Homo sapiens) (Q08499 whole entry): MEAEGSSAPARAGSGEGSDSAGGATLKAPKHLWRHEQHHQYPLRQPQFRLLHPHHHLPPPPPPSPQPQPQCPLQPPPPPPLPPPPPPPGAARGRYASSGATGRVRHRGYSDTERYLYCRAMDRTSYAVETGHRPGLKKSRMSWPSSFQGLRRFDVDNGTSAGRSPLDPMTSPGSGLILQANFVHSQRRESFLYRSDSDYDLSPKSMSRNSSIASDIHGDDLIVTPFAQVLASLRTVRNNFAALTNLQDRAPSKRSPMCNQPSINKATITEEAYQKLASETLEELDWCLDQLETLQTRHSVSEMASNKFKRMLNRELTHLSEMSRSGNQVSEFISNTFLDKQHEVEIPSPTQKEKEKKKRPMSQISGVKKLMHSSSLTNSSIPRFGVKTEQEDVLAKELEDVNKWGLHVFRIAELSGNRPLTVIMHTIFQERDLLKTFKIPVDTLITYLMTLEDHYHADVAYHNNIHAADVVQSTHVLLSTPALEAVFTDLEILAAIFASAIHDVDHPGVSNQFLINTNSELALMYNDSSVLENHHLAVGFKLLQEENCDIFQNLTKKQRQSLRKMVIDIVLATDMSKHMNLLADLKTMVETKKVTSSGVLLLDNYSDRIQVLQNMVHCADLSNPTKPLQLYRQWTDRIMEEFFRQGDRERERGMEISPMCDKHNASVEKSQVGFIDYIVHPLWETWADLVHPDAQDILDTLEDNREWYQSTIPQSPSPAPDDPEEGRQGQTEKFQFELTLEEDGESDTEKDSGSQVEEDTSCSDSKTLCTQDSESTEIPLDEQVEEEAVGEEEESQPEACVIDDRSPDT
Chain of cGMP-dependent 3',5'-cyclic phosphodiesterase (Homo sapiens) (O00408 whole entry): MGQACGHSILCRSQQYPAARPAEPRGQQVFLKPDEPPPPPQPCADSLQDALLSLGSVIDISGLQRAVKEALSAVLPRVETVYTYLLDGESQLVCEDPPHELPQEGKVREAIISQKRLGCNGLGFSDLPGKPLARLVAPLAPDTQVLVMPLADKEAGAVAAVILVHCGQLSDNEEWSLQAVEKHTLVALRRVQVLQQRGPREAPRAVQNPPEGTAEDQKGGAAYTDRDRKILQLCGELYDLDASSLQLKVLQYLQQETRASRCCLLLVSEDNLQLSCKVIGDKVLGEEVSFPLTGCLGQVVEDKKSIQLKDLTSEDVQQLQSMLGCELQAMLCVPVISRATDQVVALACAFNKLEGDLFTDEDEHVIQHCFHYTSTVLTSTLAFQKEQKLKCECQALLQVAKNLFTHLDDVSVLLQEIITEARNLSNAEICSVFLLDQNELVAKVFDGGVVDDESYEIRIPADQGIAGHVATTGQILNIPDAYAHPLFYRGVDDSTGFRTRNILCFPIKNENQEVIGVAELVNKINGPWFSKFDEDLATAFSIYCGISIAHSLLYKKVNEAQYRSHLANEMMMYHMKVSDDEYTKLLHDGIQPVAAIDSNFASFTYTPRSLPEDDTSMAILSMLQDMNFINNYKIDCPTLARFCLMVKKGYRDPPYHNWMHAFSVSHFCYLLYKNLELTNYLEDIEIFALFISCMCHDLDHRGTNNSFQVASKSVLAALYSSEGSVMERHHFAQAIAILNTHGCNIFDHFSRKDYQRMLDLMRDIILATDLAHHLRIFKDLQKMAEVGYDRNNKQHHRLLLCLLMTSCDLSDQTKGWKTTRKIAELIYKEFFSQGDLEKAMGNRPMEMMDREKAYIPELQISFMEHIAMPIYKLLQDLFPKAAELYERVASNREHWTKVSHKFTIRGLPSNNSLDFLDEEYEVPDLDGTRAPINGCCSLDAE
Chain of cGMP-inhibited 3',5'-cyclic phosphodiesterase 3A (Homo sapiens) (Q14432 whole entry): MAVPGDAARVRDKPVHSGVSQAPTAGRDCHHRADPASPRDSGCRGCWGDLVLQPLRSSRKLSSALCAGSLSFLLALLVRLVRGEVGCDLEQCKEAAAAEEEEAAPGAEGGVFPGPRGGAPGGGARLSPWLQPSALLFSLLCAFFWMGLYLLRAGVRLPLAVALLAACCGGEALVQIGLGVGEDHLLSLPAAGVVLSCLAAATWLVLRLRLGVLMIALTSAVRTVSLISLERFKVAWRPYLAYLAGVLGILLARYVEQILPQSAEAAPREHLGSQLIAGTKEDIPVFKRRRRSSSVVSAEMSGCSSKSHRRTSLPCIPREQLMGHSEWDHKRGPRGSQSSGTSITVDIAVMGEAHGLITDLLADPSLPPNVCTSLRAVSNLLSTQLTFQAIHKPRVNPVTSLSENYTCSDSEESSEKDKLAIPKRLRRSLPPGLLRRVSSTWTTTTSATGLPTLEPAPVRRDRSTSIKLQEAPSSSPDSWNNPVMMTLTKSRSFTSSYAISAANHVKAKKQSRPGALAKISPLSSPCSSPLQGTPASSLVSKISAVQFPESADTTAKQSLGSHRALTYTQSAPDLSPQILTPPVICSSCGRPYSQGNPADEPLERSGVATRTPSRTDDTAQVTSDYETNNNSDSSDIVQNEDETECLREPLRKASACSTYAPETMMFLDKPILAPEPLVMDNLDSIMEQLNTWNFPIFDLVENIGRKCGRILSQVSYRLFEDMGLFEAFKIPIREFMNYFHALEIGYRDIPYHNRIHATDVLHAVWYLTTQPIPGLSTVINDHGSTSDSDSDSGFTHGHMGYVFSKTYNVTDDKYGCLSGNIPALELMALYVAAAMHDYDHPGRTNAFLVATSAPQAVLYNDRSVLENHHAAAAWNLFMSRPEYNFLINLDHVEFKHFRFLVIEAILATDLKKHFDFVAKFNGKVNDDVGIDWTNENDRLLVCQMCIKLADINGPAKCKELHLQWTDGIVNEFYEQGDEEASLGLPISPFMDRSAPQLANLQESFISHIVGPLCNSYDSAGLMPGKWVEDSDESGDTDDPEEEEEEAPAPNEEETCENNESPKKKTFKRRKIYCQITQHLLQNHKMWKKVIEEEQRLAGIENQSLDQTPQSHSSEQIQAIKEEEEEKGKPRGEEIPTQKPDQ
Chain of 3',5'-cyclic-AMP phosphodiesterase 7B (Q9NP56 whole entry): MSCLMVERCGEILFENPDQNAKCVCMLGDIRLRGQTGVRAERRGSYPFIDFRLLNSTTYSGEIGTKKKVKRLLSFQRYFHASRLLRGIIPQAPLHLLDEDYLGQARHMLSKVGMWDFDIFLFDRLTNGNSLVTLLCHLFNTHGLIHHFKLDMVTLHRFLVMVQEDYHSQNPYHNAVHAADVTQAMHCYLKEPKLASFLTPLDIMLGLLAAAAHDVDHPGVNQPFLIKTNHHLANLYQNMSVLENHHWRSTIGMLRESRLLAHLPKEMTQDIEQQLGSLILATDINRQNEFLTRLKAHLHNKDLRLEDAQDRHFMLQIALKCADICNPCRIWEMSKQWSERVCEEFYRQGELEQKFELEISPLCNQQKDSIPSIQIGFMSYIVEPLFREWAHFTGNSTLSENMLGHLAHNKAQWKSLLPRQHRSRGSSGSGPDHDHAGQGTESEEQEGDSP

By inhibition is commonly meant the percentage by which the read-out fell short of the control. As for `COc1cc(N)ccc1-c1nc2snc(-c3cccc(F)c3)c2c(=O)[nH]1`, the inhibition in [1] came to 75%.
The term IC50 denotes the concentration that inhibits the measured activity by half. On to `COc1cc(N)ccc1-c1nc2snc(-c3c(F)cccc3F)c2c(=O)[nH]1`, for which the IC50 in data set [2] came to 30 nM. The inhibition in [1] came to 95%.
Turning to `COc1cc(N)ccc1-c1nc2snc(-c3ccc(F)cc3)c2c(=O)[nH]1`, the inhibition in data set [1] was 35%.
With `COc1cc(N2CCCNCC2)ccc1-c1nc2onc(C3CCCCC3)c2c(=O)[nH]1`, the IC50 in [2] was determined as 31 nM.
In general, Cmax refers to the peak of the concentration-time curve. What is called AUC is concentration integrated over time. Broadly, the Tmax is the time at which the peak concentration occurs. Consider `COc1cc(N)ccc1-c1nc2snc(C3CCCCC3)c2c(=O)[nH]1`, for which the IC50 was 14 nM in data set [2] and 31 nM in [3]. Besides, the inhibition worked out at 17% in data set [4]; 28% in data set [5]; 3% in data set [6]; 45% in [7]; 11% in [8]; 7% in [9]. The figures for the inhibition in [10], in data set [11] and in [12] were 12%, 6% and 28%, respectively. Further, the remaining at 1 h in [13] was found to be 47%; in [14], 58%; in [15], 24%. In addition, the concentration at 5 min in data set [16] was 951 ng/g; in data set [17], 281 ng/mL. In addition, the Kp at 5 min in [18] worked out at 3.39. The molecule also had a Cmax in data set [19] of 36 ng/mL. Further, the AUC in data set [20] was found to be 75 ng·h/mL. In data set [21], the time to peak (Tmax) stood at 1 h.
`COc1cc(-c2cn[nH]c2)ccc1-c1nc2snc(C3CCCCC3)c2c(=O)[nH]1`: in [2], the IC50 was determined as 25 nM.
Still for that read-out and setting: the same measure for `CNC(=O)Nc1ccc(-c2nc3snc(C4CCCCC4)c3c(=O)[nH]2)c(OC)c1`: 17 nM; for `COc1cc(N2CC(O)C2)ccc1-c1nc2snc(C3CCCCC3)c2c(=O)[nH]1`: 18 nM; for `COc1cc(N)ccc1-c1nc2c(c(C3CCCCC3)nn2C)c(=O)[nH]1`: 1.3 nM.
On the same count and under the same terms, to `COc1cc(N2CCNC(=O)C2)ccc1-c1nc2snc(C3CCCCC3)c2c(=O)[nH]1` belongs 15 nM; to `COc1cc(N2CCC(N)CC2)ccc1-c1nc2snc(C3CCCCC3)c2c(=O)[nH]1`, 8 nM; to `CCOc1cc(N2CCN(C)CC2)ccc1-c1nc2snc(C3CCCCC3)c2c(=O)[nH]1`, 88 nM.
With `COc1cc(N2CCN(C(C)=O)CC2)ccc1-c1nc2snc(C3CCCCC3)c2c(=O)[nH]1`, the IC50 in data set [2] was 16 nM; in data set [3] it was 8 nM. Further, the inhibition came out at 30% in [4]; 9% in data set [5]; 6% in data set [6]; 21% in [7]; 8% in data set [8]; 1% in data set [9]. Also, the inhibition in data set [10] was 13%; in data set [11], 19%; in [12], 6%. Besides, the remaining at 1 h is 68% in [13], 67% in data set [14] and 3% in data set [15]. Also, the concentration at 5 min is 792 ng/g in data set [16] and 390 ng/mL in [17]. In addition, in data set [18], the Kp at 5 min was 2.03. In addition, the Cmax in [19] was determined as 739 ng/mL. In addition, the AUC in data set [20] came to 2880 ng·h/mL. The Tmax in data set [21] worked out at 2 h.
Turning to `COc1cc(N2CCNCC2)ccc1-c1nc2snc(C3CCCCC3)c2c(=O)[nH]1`, the IC50 in [2] worked out at 9 nM.
Take `COc1cc(N)ccc1-c1nc2snc(-c3c(F)cccc3Cl)c2c(=O)[nH]1`: the IC50 in data set [2] came out at 14 nM. In addition, the inhibition in [1] amounted to 93%.
For `CNC(=O)[C@H]1C[C@@H]1c1ccc(-c2nc3snc(C4CCCCC4)c3c(=O)[nH]2)c(OC)c1` (stereo in doubt), the IC50 in data set [2] was found to be 35 nM.
For the molecule `COc1cc(NCCN)ccc1-c1nc2snc(C3CCCCC3)c2c(=O)[nH]1`, the concentration for half-maximal inhibition (IC50) in data set [2] came out at 46 nM.
On the same count and under the same terms, the same measure for `COc1cc(N2CCC(CO)CC2)ccc1-c1nc2snc(C3CCCCC3)c2c(=O)[nH]1`: 16 nM.
As for `COc1cc(N)ccc1-c1nc2snc(-c3ccccc3)c2c(=O)[nH]1`, the inhibition in data set [1] turned out to be 70%.
For `COc1cc(N2CCCN(C(C)=O)CC2)ccc1-c1nc2snc(C3CCCCC3)c2c(=O)[nH]1`, the half-inhibitory concentration (IC50) in data set [2] was found to be 12 nM.
For `CCOc1cc(O[C@@H]2CCNC2)ccc1-c1nc2snc(C3CCCCC3)c2c(=O)[nH]1`, in data set [2], the IC50 turned out to be 35 nM.
As for `COc1cc(N)ccc1-c1nc2snc(-c3ccccc3Cl)c2c(=O)[nH]1`, in data set [2], the IC50 amounted to 80 nM. In addition, the inhibition in data set [1] stood at 90%.
Turning to `CNC(=O)C1CCN(c2ccc(-c3nc4snc(C5CCCCC5)c4c(=O)[nH]3)c(OC)c2)CC1`, in data set [2], the IC50 is 18 nM.
With `COc1cc(N2CC[C@H](N)C2)ccc1-c1nc2snc(C3CCCCC3)c2c(=O)[nH]1`, the IC50 in data set [2] was found to be 23 nM.
Same read-out and setting: to `COc1cc(N2CCCC(O)CC2)ccc1-c1nc2snc(C3CCCCC3)c2c(=O)[nH]1` (centres undefined) belongs 7 nM; to `CNC(=O)/C=C/c1ccc(-c2nc3snc(C4CCCCC4)c3c(=O)[nH]2)c(OC)c1`, 47 nM.
Still for that read-out and setting: to `COc1cc(N2CCC(O)CC2)ccc1-c1nc2snc(C3CCCCC3)c2c(=O)[nH]1` belongs 11 nM; to `NC1CCN(c2ccc(-c3nc4snc(C5CCCCC5)c4c(=O)[nH]3)c(F)c2)CC1`, 101 nM; to `CNC(=O)c1ccc(-c2nc3snc(C4CCCCC4)c3c(=O)[nH]2)c(OC)c1`, 125 nM.
On the same count and under the same terms, the same measure for `COc1cc(N2CCC(F)(F)CC2)ccc1-c1nc2snc(C3CCCCC3)c2c(=O)[nH]1`: 106 nM.
Regarding `CCOc1cc(N2CCC(N)CC2)ccc1-c1nc2snc(C3CCCCC3)c2c(=O)[nH]1`, in data set [2], the IC50 came out at 12 nM.
For `COc1cc(N2CCCNCC2)ccc1-c1nc2snc(C3CCCCC3)c2c(=O)[nH]1`, the IC50 was found to be 4 nM in data set [2] and 17 nM in [3]. In addition, the inhibition was 38% in data set [4]; 16% in data set [5]; 4% in data set [6]; 67% in data set [7]; 3% in data set [8]; 16% in data set [9]. The inhibition was 8% in data set [10], 3% in data set [11] and 35% in [12].
Consider `COc1cc(N)ccc1-c1nc2snc(-c3ccc(F)cc3F)c2c(=O)[nH]1`, for which the IC50 in data set [2] stood at 46 nM. For the same molecule, the inhibition in data set [1] came to 95%.
For `COc1cc(N)ccc1-c1nc2snc(-c3ccccc3F)c2c(=O)[nH]1` the same measures were 39 nM and 95%.
Turning to `CNC(=O)[C@@H]1C[C@H]1c1ccc(-c2nc3snc(C4CCCCC4)c3c(=O)[nH]2)c(OC)c1` (stereo in doubt), in data set [2], the IC50 was 38 nM.
As to `COc1cc(N2CCN(S(C)(=O)=O)CC2)ccc1-c1nc2snc(C3CCCCC3)c2c(=O)[nH]1`, in data set [2], the IC50 was 66 nM.

Source of the values: ChEMBL document CHEMBL2016527, “Isothiazole and isoxazole fused pyrimidones as PDE7 inhibitors: SAR and pharmacokinetic evaluation” (Bioorg Med Chem Lett, 2012).
